Experimental data as given in ChEMBL document CHEMBL1817578, “2-({6-[(3R)-3-amino-3-methylpiperidine-1-yl]-1,3-dimethyl-2,4-dioxo-1,2,3,4-tetrahydro-5H-pyrrolo[3,2-d]pyrimidine-5-yl}methyl)-4-fluorobenzonitrile (DSR-12727): a potent, orally active dipeptidyl peptidase IV inhibitor without mechanism-based inactivation of CYP3A” (Bioorg Med Chem, 2011).

What was measured:
[1] = biological target: T1, Muscarinic acetylcholine receptor M1 (Homo sapiens, UniProt P11229); assay: Binding affinity to muscarinic receptor 1
T1 sequence (P11229 whole entry): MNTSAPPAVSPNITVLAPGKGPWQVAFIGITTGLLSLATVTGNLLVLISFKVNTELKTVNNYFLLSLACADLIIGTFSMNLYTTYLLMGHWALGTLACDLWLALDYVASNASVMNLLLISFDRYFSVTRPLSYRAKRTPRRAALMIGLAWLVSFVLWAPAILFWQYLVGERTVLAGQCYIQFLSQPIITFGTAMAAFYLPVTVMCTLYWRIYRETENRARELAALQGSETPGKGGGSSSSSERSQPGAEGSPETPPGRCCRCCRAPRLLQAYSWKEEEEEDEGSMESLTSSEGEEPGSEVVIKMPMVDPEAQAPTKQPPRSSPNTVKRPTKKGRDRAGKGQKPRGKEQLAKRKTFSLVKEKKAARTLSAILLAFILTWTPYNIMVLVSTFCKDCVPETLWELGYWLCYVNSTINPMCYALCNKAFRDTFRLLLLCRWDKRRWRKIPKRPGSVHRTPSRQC

Cytochrome P450 2D6 = Cytochrome P450 2D6 (Homo sapiens, UniProt P10635); assay: Inhibition of CYP2D6; assay type: ADME
[2] = Oral bioavailability in rat at 3 mg/kg; assay type: ADME, organism-based; details: in vivo
[3] = Toxicity in rat assessed as organ toxicity after 2 weeks repeated dosage; assay type: organism-based; details: in vivo
Method in brief: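 2-week repeated-dose toxicity study; rats n = 5 per sex, monkeys n = 1 per sex.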

[4] = Volume of distribution at steady state in dog at 1 mg/kg, iv; assay type: ADME, organism-based, Canis lupus familiaris; set-up: dose 1 mg/kg, route intravenous; details: in vivo, read-out: Vdss
Prolyl endopeptidase FAP = biological target: T2, Prolyl endopeptidase FAP (Homo sapiens, UniProt Q12884); assay: Inhibition of FAPalpha
T2 sequence (Q12884 whole entry): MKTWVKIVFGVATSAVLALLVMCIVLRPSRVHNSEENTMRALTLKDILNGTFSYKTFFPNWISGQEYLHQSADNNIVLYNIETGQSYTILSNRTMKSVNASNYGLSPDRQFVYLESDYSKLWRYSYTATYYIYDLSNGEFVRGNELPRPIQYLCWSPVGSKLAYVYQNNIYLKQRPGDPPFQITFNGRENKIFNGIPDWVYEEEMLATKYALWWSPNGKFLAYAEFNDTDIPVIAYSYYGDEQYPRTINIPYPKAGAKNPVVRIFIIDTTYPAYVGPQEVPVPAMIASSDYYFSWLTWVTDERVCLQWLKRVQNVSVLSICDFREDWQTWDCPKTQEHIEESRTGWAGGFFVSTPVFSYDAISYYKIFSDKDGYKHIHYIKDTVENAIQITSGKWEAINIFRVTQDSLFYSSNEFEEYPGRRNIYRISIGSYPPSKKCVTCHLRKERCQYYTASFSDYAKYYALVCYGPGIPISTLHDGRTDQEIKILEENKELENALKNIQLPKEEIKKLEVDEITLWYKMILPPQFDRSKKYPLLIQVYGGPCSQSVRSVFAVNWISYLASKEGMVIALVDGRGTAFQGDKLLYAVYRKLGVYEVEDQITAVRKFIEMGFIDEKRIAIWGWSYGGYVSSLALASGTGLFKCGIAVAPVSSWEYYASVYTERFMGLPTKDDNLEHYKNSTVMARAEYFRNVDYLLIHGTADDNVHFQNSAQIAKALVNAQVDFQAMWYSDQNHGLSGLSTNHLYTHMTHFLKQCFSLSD

[5] = Solubility of the compound in buffered water at pH 1.2 to 6.8; assay type: physicochemical
Method in brief: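 Free amine form dissolved in buffered water at pH 1.2, 5.5 and 6.8.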

Dipeptidyl peptidase 2 = Dipeptidyl peptidase 2 (Homo sapiens, UniProt Q9UHL4); assay: Inhibition of DPP2
[6] = Oral bioavailability in dog at 3 mg/kg, po; assay type: ADME, organism-based, Canis lupus familiaris; details: in vivo
[7] = Half life in monkey at 3 mg/kg, po; assay type: ADME, organism-based, Macaca mulatta; set-up: dose 3 mg/kg, route oral; details: rhesus monkey, in vivo
[8] = Half life in rat at 3 mg/kg, po; assay type: ADME, organism-based; set-up: dose 3 mg/kg, route oral; details: in vivo
[9] = Plasma protein binding in human; assay type: ADME, cell-free; details: read-out: PPB (converted)
[10] = Plasma protein binding in monkey; assay type: ADME, cell-free, Macaca mulatta; details: rhesus monkey, read-out: PPB (converted)
[11] = Volume of distribution at steady state in monkey at 1 mg/kg, iv; assay type: ADME, organism-based, Macaca mulatta; set-up: dose 1 mg/kg, route intravenous; details: rhesus monkey, in vivo, read-out: Vdss
Dipeptidyl peptidase 9 = Dipeptidyl peptidase 9 (Homo sapiens, UniProt Q86TI2); assay: Inhibition of DPP9
Prolyl endopeptidase = biological target: T3, Prolyl endopeptidase (Homo sapiens, UniProt P48147); assay: Inhibition of prolyl oligopeptidase
T3 sequence (P48147 whole entry): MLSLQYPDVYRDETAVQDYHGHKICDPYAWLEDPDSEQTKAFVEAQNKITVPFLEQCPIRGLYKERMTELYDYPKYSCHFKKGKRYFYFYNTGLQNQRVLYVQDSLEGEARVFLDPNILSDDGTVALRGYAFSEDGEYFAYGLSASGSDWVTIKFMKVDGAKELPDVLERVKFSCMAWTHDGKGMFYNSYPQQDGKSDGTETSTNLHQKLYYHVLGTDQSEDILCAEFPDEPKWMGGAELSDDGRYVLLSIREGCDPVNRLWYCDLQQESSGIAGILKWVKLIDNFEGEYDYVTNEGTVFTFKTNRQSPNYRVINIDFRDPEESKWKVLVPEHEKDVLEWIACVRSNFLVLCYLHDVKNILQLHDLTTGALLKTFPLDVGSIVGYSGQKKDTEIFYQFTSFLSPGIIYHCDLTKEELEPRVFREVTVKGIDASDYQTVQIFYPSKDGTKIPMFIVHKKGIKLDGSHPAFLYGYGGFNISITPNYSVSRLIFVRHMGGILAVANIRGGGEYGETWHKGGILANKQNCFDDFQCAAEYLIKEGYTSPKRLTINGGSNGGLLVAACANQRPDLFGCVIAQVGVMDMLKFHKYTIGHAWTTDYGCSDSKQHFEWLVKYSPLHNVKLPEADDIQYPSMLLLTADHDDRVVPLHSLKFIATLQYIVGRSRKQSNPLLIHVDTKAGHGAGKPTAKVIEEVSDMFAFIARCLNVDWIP

[12] = Plasma protein binding in rat; assay type: ADME, cell-free; details: read-out: PPB (converted)
[13] = Volume of distribution at steady state in rat at 1 mg/kg, iv; assay type: ADME, organism-based; set-up: dose 1 mg/kg, route intravenous; details: in vivo, read-out: Vdss
[14] = Plasma protein binding in dog; assay type: ADME, cell-free, Canis lupus familiaris; details: read-out: PPB (converted)

Sequence of Cytochrome P450 2D6 (P10635 whole entry): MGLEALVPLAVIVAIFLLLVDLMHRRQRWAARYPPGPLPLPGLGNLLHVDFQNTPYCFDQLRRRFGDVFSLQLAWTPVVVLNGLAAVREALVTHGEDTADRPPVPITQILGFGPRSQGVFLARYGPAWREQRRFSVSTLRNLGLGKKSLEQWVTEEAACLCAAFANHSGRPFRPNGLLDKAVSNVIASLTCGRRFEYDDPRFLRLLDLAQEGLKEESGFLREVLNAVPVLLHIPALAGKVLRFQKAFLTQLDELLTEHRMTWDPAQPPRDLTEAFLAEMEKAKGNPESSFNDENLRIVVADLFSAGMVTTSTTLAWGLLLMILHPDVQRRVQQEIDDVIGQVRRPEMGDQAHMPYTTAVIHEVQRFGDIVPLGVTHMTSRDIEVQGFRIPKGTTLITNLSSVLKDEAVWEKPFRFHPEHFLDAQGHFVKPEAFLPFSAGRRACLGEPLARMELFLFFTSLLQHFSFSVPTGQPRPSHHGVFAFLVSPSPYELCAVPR
Sequence of Dipeptidyl peptidase 9 (Q86TI2 whole entry): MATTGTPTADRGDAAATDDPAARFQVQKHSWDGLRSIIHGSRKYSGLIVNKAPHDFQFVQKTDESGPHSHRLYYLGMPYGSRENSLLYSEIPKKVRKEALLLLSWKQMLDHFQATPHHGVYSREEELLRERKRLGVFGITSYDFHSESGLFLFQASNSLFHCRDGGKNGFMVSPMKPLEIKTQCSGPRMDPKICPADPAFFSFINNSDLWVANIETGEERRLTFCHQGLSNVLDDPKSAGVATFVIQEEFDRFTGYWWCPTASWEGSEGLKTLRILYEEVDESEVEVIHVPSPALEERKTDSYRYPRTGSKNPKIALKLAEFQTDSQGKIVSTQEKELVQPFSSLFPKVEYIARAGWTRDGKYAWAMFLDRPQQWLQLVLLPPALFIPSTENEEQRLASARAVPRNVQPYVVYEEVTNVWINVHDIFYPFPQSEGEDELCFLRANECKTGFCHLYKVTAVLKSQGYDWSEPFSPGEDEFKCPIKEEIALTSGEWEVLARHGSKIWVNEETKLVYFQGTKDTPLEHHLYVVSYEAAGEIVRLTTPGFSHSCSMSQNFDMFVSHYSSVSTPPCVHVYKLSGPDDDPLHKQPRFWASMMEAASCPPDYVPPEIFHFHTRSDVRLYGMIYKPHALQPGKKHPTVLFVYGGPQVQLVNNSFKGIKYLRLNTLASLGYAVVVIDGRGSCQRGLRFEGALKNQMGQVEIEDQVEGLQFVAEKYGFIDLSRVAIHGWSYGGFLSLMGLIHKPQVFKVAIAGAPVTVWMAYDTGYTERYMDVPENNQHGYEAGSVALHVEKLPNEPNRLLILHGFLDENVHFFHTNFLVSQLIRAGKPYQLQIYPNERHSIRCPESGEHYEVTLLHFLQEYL

Cn1c(=O)c2c(cc(N3CCC[C@@](C)(N)C3)n2Cc2cc(F)ccc2C#N)n(C)c1=O
IC50 [1]: > 10 µM | IC50 (Cytochrome P450 2D6): 38 µM | bioavailability [2]: 52% | NOAEL at 336 h [3]: 60 mg/kg/day | Vd [4]: 5.8 L/kg | IC50 (Prolyl endopeptidase FAP): > 50 µM | solubility [5]: > 1000 µg/mL | IC50 (Dipeptidyl peptidase 2): > 50 µM | bioavailability [6]: 91% | half-life [7]: 15 h | half-life [8]: 3.3 h | fraction unbound [9]: 0.27 | fraction unbound [10]: 0.31 | Vd [11]: 10 L/kg | IC50 (Dipeptidyl peptidase 9): > 50 µM | IC50 (Prolyl endopeptidase): > 50 µM | fraction unbound [12]: 0.22 | Vd [13]: 6.5 L/kg | fraction unbound [14]: 0.41
